Measurements as given in ChEMBL document CHEMBL4152188, “Design, synthesis and biological evaluation of C(4) substituted monobactams as antibacterial agents against multidrug-resistant Gram-negative bacteria” (Eur J Med Chem, 2018).
≈ marks a conversion by molar mass, not a printed value.

Experiments:
Type in all cases: functional
[1] = system: Klebsiella pneumoniae; assay: Selectivity index, ratio of MIC for against KPC-2 producing Klebsiella pneumoniae isolate 212423 to MIC for against KPC-2 producing Klebsiella pneumoniae isolate 212423 in presence of BPL
[2] = system: Klebsiella pneumoniae; assay: Selectivity index, ratio of MIC for against KPC-2 producing Klebsiella pneumoniae isolate 209735 to MIC for against KPC-2 producing Klebsiella pneumoniae isolate 209735 in presence of BPL
[3] = system: Escherichia coli; assay: Antibacterial activity against Escherichia coli isolate 210737 after 18 hrs by CLSI broth microdilution method; conditions: isolate 210737, 18 h
[4] = system: Klebsiella pneumoniae; assay: Antibacterial activity against KPC-2 producing Klebsiella pneumoniae isolate 212229 after 18 hrs by CLSI broth microdilution method; conditions: isolate 212229, 18 h
[5] = system: Klebsiella pneumoniae; assay: Selectivity index, ratio of MIC for against KPC-2 producing Klebsiella pneumoniae isolate 212229 to MIC for against KPC-2 producing Klebsiella pneumoniae isolate 212229 in presence of BPL
[6] = system: Escherichia coli; assay: Selectivity index, ratio of MIC for against extended-spectrum beta-lactamase producing Escherichia coli isolate 106342 to MIC for extended-spectrum beta-lactamase producing Escherichia coli isolate 106342 in presence of BPL
[7] = system: Escherichia coli; assay: Selectivity index, ratio of MIC for against extended-spectrum beta-lactamase producing Escherichia coli isolate 208687 to MIC for extended-spectrum beta-lactamase producing Escherichia coli isolate 208687 in presence of BPL
[8] = system: Escherichia coli; assay: Antibacterial activity against extended-spectrum beta-lactamase producing Escherichia coli isolate 212648 after 18 hrs by CLSI broth microdilution method; conditions: isolate 212648, 18 h
[9] = system: Klebsiella pneumoniae; assay: Selectivity index, ratio of MIC for against KPC-2 producing Klebsiella pneumoniae isolate 212232 to MIC for against KPC-2 producing Klebsiella pneumoniae isolate 212232 in presence of BPL
[10] = system: Escherichia coli; assay: Antibacterial activity against extended-spectrum beta-lactamase producing Escherichia coli isolate 106342 after 18 hrs by CLSI broth microdilution method; conditions: isolate 106342, 18 h
[11] = system: Escherichia coli; assay: Antibacterial activity against extended-spectrum beta-lactamase producing Escherichia coli isolate 209285 after 18 hrs by CLSI broth microdilution method; conditions: isolate 209285, 18 h
[12] = system: Klebsiella pneumoniae; assay: Antibacterial activity against KPC-2 producing Klebsiella pneumoniae isolate 209632 after 18 hrs in presence of BPL by CLSI broth microdilution method; conditions: isolate 209632, 18 h
In short: (§1)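 CLSI broth microdilution against clinical isolates (ESBL E. coli, KPC-2 MDR K. pneumoniae, IMP-4 MDR P. aeruginosa; five per species). Iron limitation: Mueller-Hinton broth supplemented with 16 mg/liter 2,2'-bipyridyl to complex iron and induce iron uptake systems. Read-out: MIC.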

[13] = system: Klebsiella pneumoniae; assay: Antibacterial activity against KPC-2 producing Klebsiella pneumoniae isolate 212423 after 18 hrs in presence of BPL by CLSI broth microdilution method; conditions: isolate 212423, 18 h; in short: as §1
[14] = system: Pseudomonas aeruginosa; assay: Selectivity index, ratio of MIC for against IMP-4 producing Pseudomonas aeruginosa isolate 207272 to MIC for against IMP-4 producing Pseudomonas aeruginosa isolate 207272 in presence of BPL
[15] = system: Escherichia coli; assay: Selectivity index, ratio of MIC for against Escherichia coli isolate 210737 to MIC for Escherichia coli isolate 210737 in presence of BPL
[16] = system: Escherichia coli; assay: Antibacterial activity against extended-spectrum beta-lactamase producing Escherichia coli isolate 212648 after 18 hrs in presence of BPL by CLSI broth microdilution method; conditions: isolate 212648, 18 h; in short: as §1
[17] = system: Klebsiella pneumoniae; assay: Antibacterial activity against KPC-2 producing Klebsiella pneumoniae isolate 212229 after 18 hrs in presence of BPL by CLSI broth microdilution method; conditions: isolate 212229, 18 h; in short: as §1
[18] = system: Klebsiella pneumoniae; assay: Antibacterial activity against KPC-2 producing Klebsiella pneumoniae isolate 212232 after 18 hrs in presence of BPL by CLSI broth microdilution method; conditions: isolate 212232, 18 h; in short: as §1
[19] = system: Escherichia coli; assay: Antibacterial activity against Escherichia coli isolate 210737 after 18 hrs in presence of BPL by CLSI broth microdilution method; conditions: isolate 210737, 18 h; in short: as §1
[20] = system: Escherichia coli; assay: Antibacterial activity against extended-spectrum beta-lactamase producing Escherichia coli isolate 106342 after 18 hrs in presence of BPL by CLSI broth microdilution method; conditions: isolate 106342, 18 h; in short: as §1
[21] = system: Pseudomonas aeruginosa; assay: Antibacterial activity against IMP-4 producing Pseudomonas aeruginosa isolate 207272 after 18 hrs by CLSI broth microdilution method; conditions: isolate 207272, 18 h
[22] = system: Klebsiella pneumoniae; assay: Antibacterial activity against KPC-2 producing Klebsiella pneumoniae isolate 209735 after 18 hrs by CLSI broth microdilution method; conditions: isolate 209735, 18 h
[23] = system: Pseudomonas aeruginosa; assay: Selectivity index, ratio of MIC for against IMP-4 producing Pseudomonas aeruginosa isolate 208247 to MIC for against IMP-4 producing Pseudomonas aeruginosa isolate 208247 in presence of BPL
[24] = system: Pseudomonas aeruginosa; assay: Antibacterial activity against IMP-4 producing Pseudomonas aeruginosa isolate 209321 after 18 hrs in presence of BPL by CLSI broth microdilution method; conditions: isolate 209321, 18 h; in short: as §1
[25] = system: Escherichia coli; assay: Antibacterial activity against extended-spectrum beta-lactamase producing Escherichia coli isolate 208687 after 18 hrs in presence of BPL by CLSI broth microdilution method; conditions: isolate 208687, 18 h; in short: as §1
[26] = system: Pseudomonas aeruginosa; assay: Antibacterial activity against IMP-4 producing Pseudomonas aeruginosa isolate 209471 after 18 hrs by CLSI broth microdilution method; conditions: isolate 209471, 18 h
[27] = system: Escherichia coli; assay: Antibacterial activity against extended-spectrum beta-lactamase producing Escherichia coli isolate 209285 after 18 hrs in presence of BPL by CLSI broth microdilution method; conditions: isolate 209285, 18 h; in short: as §1
[28] = system: Escherichia coli; assay: Selectivity index, ratio of MIC for against extended-spectrum beta-lactamase producing Escherichia coli isolate 212648 to MIC for extended-spectrum beta-lactamase producing Escherichia coli isolate 212648 in presence of BPL
[29] = system: Escherichia coli; assay: Selectivity index, ratio of MIC for against extended-spectrum beta-lactamase producing Escherichia coli isolate 209285 to MIC for extended-spectrum beta-lactamase producing Escherichia coli isolate 209285 in presence of BPL
[30] = system: Pseudomonas aeruginosa; assay: Selectivity index, ratio of MIC for against IMP-4 producing Pseudomonas aeruginosa isolate 212886 to MIC for against IMP-4 producing Pseudomonas aeruginosa isolate 212886 in presence of BPL
[31] = system: Pseudomonas aeruginosa; assay: Antibacterial activity against IMP-4 producing Pseudomonas aeruginosa isolate 209471 after 18 hrs in presence of BPL by CLSI broth microdilution method; conditions: isolate 209471, 18 h; in short: as §1
[32] = system: Klebsiella pneumoniae; assay: Antibacterial activity against KPC-2 producing Klebsiella pneumoniae isolate 212423 after 18 hrs by CLSI broth microdilution method; conditions: isolate 212423, 18 h
[33] = system: Escherichia coli; assay: Antibacterial activity against extended-spectrum beta-lactamase producing Escherichia coli isolate 208687 after 18 hrs by CLSI broth microdilution method; conditions: isolate 208687, 18 h
[34] = system: Klebsiella pneumoniae; assay: Antibacterial activity against KPC-2 producing Klebsiella pneumoniae isolate 212232 after 18 hrs by CLSI broth microdilution method; conditions: isolate 212232, 18 h
[35] = system: Pseudomonas aeruginosa; assay: Antibacterial activity against IMP-4 producing Pseudomonas aeruginosa isolate 207272 after 18 hrs in presence of BPL by CLSI broth microdilution method; conditions: isolate 207272, 18 h; in short: as §1
[36] = system: Klebsiella pneumoniae; assay: Antibacterial activity against KPC-2 producing Klebsiella pneumoniae isolate 209632 after 18 hrs by CLSI broth microdilution method; conditions: isolate 209632, 18 h
[37] = system: Klebsiella pneumoniae; assay: Antibacterial activity against KPC-2 producing Klebsiella pneumoniae isolate 209735 after 18 hrs in presence of BPL by CLSI broth microdilution method; conditions: isolate 209735, 18 h; in short: as §1
[38] = system: Pseudomonas aeruginosa; assay: Antibacterial activity against IMP-4 producing Pseudomonas aeruginosa isolate 208247 after 18 hrs by CLSI broth microdilution method; conditions: isolate 208247, 18 h
[39] = system: Pseudomonas aeruginosa; assay: Antibacterial activity against IMP-4 producing Pseudomonas aeruginosa isolate 209321 after 18 hrs by CLSI broth microdilution method; conditions: isolate 209321, 18 h
[40] = system: Pseudomonas aeruginosa; assay: Selectivity index, ratio of MIC for against IMP-4 producing Pseudomonas aeruginosa isolate 209321 to MIC for against IMP-4 producing Pseudomonas aeruginosa isolate 209321 in presence of BPL
[41] = system: Pseudomonas aeruginosa; assay: Antibacterial activity against IMP-4 producing Pseudomonas aeruginosa isolate 212886 after 18 hrs in presence of BPL by CLSI broth microdilution method; conditions: isolate 212886, 18 h; in short: as §1
[42] = system: Pseudomonas aeruginosa; assay: Selectivity index, ratio of MIC for against IMP-4 producing Pseudomonas aeruginosa isolate 209471 to MIC for against IMP-4 producing Pseudomonas aeruginosa isolate 209471 in presence of BPL
[43] = system: Pseudomonas aeruginosa; assay: Antibacterial activity against IMP-4 producing Pseudomonas aeruginosa isolate 208247 after 18 hrs in presence of BPL by CLSI broth microdilution method; conditions: isolate 208247, 18 h; in short: as §1
[44] = system: Klebsiella pneumoniae; assay: Selectivity index, ratio of MIC for against KPC-2 producing Klebsiella pneumoniae isolate 209632 to MIC for against KPC-2 producing Klebsiella pneumoniae isolate 209632 in presence of BPL
[45] = system: Pseudomonas aeruginosa; assay: Antibacterial activity against IMP-4 producing Pseudomonas aeruginosa isolate 212886 after 18 hrs by CLSI broth microdilution method; conditions: isolate 212886, 18 h

## CC(C)C(O/N=C(\C(=O)NC1C(=O)N(S(=O)(=O)O)C12CCC2)c1csc(N)n1)c1cc(=O)c(O)cn1O (stereo not given)
[1]
  Selectivity Index: >8
[2]
  Selectivity Index: >8
[3]
  MIC: 4 µg/mL (≈ 7.19 µM)
[4]
  MIC: 32 µg/mL (≈ 57.5 µM)
[5]
  Selectivity Index: 4
[6]
  Selectivity Index: 2
[7]
  Selectivity Index: 2
[8]
  MIC: 2 µg/mL (≈ 3.59 µM)
[9]
  Selectivity Index: 2
[10]
  MIC: 2 µg/mL (≈ 3.59 µM)
[11]
  MIC: 4 µg/mL (≈ 7.19 µM)
[12]
  MIC: 16 µg/mL
[13]
  MIC: 8 µg/mL
[14]
  Selectivity Index: 1
[15]
  Selectivity Index: 8
[16]
  MIC: 1 µg/mL
[17]
  MIC: 8 µg/mL
[18]
  MIC: 4 µg/mL
[19]
  MIC: 0.5 µg/mL
[20]
  MIC: 1 µg/mL
[21]
  MIC: 32 µg/mL (≈ 57.5 µM)
[22]
  MIC: > 64 µg/mL
[23]
  Selectivity Index: 1
[24]
  MIC: 16 µg/mL
[25]
  MIC: 0.5 µg/mL
[26]
  MIC: 32 µg/mL (≈ 57.5 µM)
[27]
  MIC: 2 µg/mL
[28]
  Selectivity Index: 2
[29]
  Selectivity Index: 2
[30]
  Selectivity Index: 1
[31]
  MIC: 32 µg/mL
[32]
  MIC: > 64 µg/mL
[33]
  MIC: 1 µg/mL (≈ 1.8 µM)
[34]
  MIC: 8 µg/mL (≈ 14.4 µM)
[35]
  MIC: 32 µg/mL
[36]
  MIC: > 64 µg/mL
[37]
  MIC: 8 µg/mL
[38]
  MIC: 16 µg/mL (≈ 28.7 µM)
[39]
  MIC: 32 µg/mL (≈ 57.5 µM)
[40]
  Selectivity Index: 2
[41]
  MIC: 16 µg/mL
[42]
  Selectivity Index: 1
[43]
  MIC: 16 µg/mL
[44]
  Selectivity Index: >4
[45]
  MIC: 16 µg/mL (≈ 28.7 µM)

## CC(C)C(O/N=C(\C(=O)N[C@@H]1C(=O)N(S(=O)(=O)O)[C@@H]1COS(=O)(=O)O)c1csc(N)n1)c1cc(=O)c(O)cn1O (stereo not given in full)
[1]
  Selectivity Index: 4
[2]
  Selectivity Index: 8
[3]
  MIC: 2 µg/mL (≈ 3.19 µM)
[4]
  MIC: 1 µg/mL (≈ 1.6 µM)
[5]
  Selectivity Index: 4
[6]
  Selectivity Index: 2
[7]
  Selectivity Index: 4
[8]
  MIC: 8 µg/mL (≈ 12.8 µM)
[9]
  Selectivity Index: 16
[10]
  MIC: 8 µg/mL (≈ 12.8 µM)
[11]
  MIC: 8 µg/mL (≈ 12.8 µM)
[12]
  MIC: 0.125 µg/mL
[13]
  MIC: 0.5 µg/mL
[14]
  Selectivity Index: 1
[15]
  Selectivity Index: 1
[16]
  MIC: 2 µg/mL
[17]
  MIC: 0.25 µg/mL
[18]
  MIC: 0.125 µg/mL
[19]
  MIC: 2 µg/mL
[20]
  MIC: 4 µg/mL
[21]
  MIC: 32 µg/mL (≈ 51.1 µM)
[22]
  MIC: 2 µg/mL (≈ 3.19 µM)
[23]
  Selectivity Index: 1
[24]
  MIC: 32 µg/mL
[25]
  MIC: 2 µg/mL
[26]
  MIC: 32 µg/mL (≈ 51.1 µM)
[27]
  MIC: 4 µg/mL
[28]
  Selectivity Index: 4
[29]
  Selectivity Index: 2
[30]
  Selectivity Index: >2
[31]
  MIC: 32 µg/mL
[32]
  MIC: 2 µg/mL (≈ 3.19 µM)
[33]
  MIC: 8 µg/mL (≈ 12.8 µM)
[34]
  MIC: 2 µg/mL (≈ 3.19 µM)
[35]
  MIC: 32 µg/mL
[36]
  MIC: 0.5 µg/mL (≈ 0.798 µM)
[37]
  MIC: 0.25 µg/mL
[38]
  MIC: 32 µg/mL (≈ 51.1 µM)
[39]
  MIC: 32 µg/mL (≈ 51.1 µM)
[40]
  Selectivity Index: 1
[41]
  MIC: 32 µg/mL
[42]
  Selectivity Index: 1
[43]
  MIC: 32 µg/mL
[44]
  Selectivity Index: 4
[45]
  MIC: > 64 µg/mL
